Assay results taken from ChEMBL document CHEMBL3259704, “Second generation steroidal 4-aminoquinolines are potent, dual-target inhibitors of the botulinum neurotoxin serotype A metalloprotease and P. falciparum malaria” (J Med Chem, 2014).

Assays:
[1] = biological target: Botulinum neurotoxin type A (Clostridium botulinum) (UniProt P0DPI0); experiment: Inhibition of Clostridium botulinum recombinant BoNT/A light chain using N-terminal acetylated, C-terminal aminated SNAP-25 (187-203) as substrate at 20 uM by reverse-phase HPLC analysis
Sequence of Botulinum neurotoxin type A (Clostridium botulinum) (P0DPI0 2-448 limits assumed): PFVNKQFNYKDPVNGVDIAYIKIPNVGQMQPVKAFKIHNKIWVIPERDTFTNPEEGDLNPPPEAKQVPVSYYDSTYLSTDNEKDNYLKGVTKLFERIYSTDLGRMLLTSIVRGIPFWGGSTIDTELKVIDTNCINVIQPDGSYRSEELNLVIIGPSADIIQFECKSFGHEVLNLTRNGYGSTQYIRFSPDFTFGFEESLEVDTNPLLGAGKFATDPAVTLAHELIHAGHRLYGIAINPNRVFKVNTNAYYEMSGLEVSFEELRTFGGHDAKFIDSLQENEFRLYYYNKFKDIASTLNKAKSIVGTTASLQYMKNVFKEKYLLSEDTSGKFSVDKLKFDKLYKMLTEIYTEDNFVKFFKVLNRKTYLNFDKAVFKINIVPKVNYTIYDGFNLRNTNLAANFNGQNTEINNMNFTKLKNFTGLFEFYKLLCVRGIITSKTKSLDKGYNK
How it was run: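 Recombinant BoNT/A LC with SNAP-25 187–203 peptide substrate in 40 mM HEPES–0.05% Tween, pH 7.3, with 0.5 mg/mL BSA and 50 μM excess Zn, at 37 °C. Quenched with TFA; reverse-phase HPLC product/substrate peak areas give percent inhibition, run in duplicate.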

[2] = biological target: Botulinum neurotoxin type A (Clostridium botulinum, UniProt P0DPI0); experiment: Inhibition of Clostridium botulinum recombinant BoNT/A light chain using N-terminal acetylated, C-terminal aminated SNAP-25 (187-203) as substrate by reverse-phase HPLC analysis
Sequence of Botulinum neurotoxin type A (P0DPI0 2-448 limits assumed): as above
How it was run: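 Same HPLC LC cleavage assay (pH 7.3 HEPES/Tween, BSA, excess Zn, 37 °C). […] Ki comes from velocity versus substrate at several inhibitor levels, globally fit to a competitive model.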

Plasmodium falciparum [3] = experiment: Antimalarial activity against CQ-resistant, MFQ-susceptible Plasmodium falciparum W2 clone Indochina 1 isolate assessed as inhibition of parasite proliferation by MSF assay; assay type: functional, organism-based
How it was run: (§1)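 SYBR Green I fluorescence (MSF) microtiter drug-sensitivity assay: malarial DNA content is the measure of in vitro parasite proliferation. Resistance index is the IC90 ratio of the resistant strain to D6.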

Plasmodium falciparum [4] = experiment: Antimalarial activity against CQ, MFQ-susceptible Plasmodium falciparum D6 clone Sierra 1/UNC isolate assessed as inhibition of parasite proliferation by MSF assay; assay type: functional, organism-based; how it was run: as §1
Plasmodium falciparum [5] = experiment: Antimalarial activity against CQ, MFQ-resistant Plasmodium falciparum TM91C235 clone Southeast asian isolate assessed as inhibition of parasite proliferation by MSF assay; assay type: functional, organism-based; how it was run: as §1
Plasmodium falciparum [6] = experiment: Resistance index, ratio of IC90 for CQ, MFQ-resistant Plasmodium falciparum TM91C235 clone Southeast asian isolate to IC90 for CQ, MFQ-susceptible Plasmodium falciparum D6 clone Sierra 1/UNC isolate; assay type: functional; how it was run: as §1
Plasmodium falciparum [7] = experiment: Resistance index, ratio of IC90 for CQ-resistant, MFQ-susceptible Plasmodium falciparum W2 clone Indochina 1 isolate to IC90 for CQ, MFQ-susceptible Plasmodium falciparum D6 clone Sierra 1/UNC isolate; assay type: functional; how it was run: as §1
HepG2 = experiment: Cytotoxicity against human HepG2 cells assessed as cell viability after 48 hrs by MTT assay; assay type: cell-based; conditions: HepG2, 48 h
[8] = Selectivity index, ratio of IC50 for human HepG2 cells to IC50 for CQ-resistant, MFQ-susceptible Plasmodium falciparum W2 clone Indochina 1 isolate; assay type: toxicity, cell-based; conditions: read-out: Ratio IC50
[9] = Selectivity index, ratio of IC50 for human HepG2 cells to IC50 for CQ, MFQ-susceptible Plasmodium falciparum D6 clone Sierra 1/UNC isolate; assay type: toxicity, cell-based; conditions: read-out: Ratio IC50
[10] = Selectivity index, ratio of IC50 for human HepG2 cells to IC50 for CQ, MFQ-resistant Plasmodium falciparum TM91C235 clone Southeast asian isolate; assay type: toxicity, cell-based; conditions: read-out: Ratio IC50
PBMC = experiment: Cytotoxicity against human PBMC assessed as inhibition of cell survival after 72 hrs; assay type: cell-based
How it was run: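 PBMC from heparinized healthy-donor blood (Histopaque) in RPMI-1640 with 10% FCS and PHA stimulation, 200 000 cells/well, with compounds in DMSO, 72 h at 37 °C, 6% CO2.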

Liver microsome = experiment: Half life in human liver microsomes; assay type: ADME; conditions: microsomes
[11] = Half life in mouse liver microsomes; assay type: ADME; conditions: liver microsomes

SMILES | inhibition [1] [%] | IC50 [2] [nM] | IC50 (Plasmodium falciparum [3]) [nM] | IC90 (Plasmodium falciparum [3]) [nM] | IC50 (Plasmodium falciparum [4]) [nM] | IC90 (Plasmodium falciparum [4]) [nM] | IC50 (Plasmodium falciparum [5]) [nM] | IC90 (Plasmodium falciparum [5]) [nM] | Ratio (Plasmodium falciparum [6]) | Ratio (Plasmodium falciparum [7]) | IC50 (HepG2) [nM] | selectivity ratio [8] | selectivity ratio [9] | selectivity ratio [10] | IC50 (PBMC) [nM] | t1/2 (Liver microsome) [h] | half-life [11] [h] | Ki [2] [nM]
CC(=O)O[C@H]1C[C@H]2[C@@H]([C@H](OC(C)=O)C[C@@H]3C[C@H](N(C)C)CC[C@@]32C)[C@@H]2CC[C@H]([C@H](C)CCCN(C)CCNc3ccnc4cc(Cl)ccc34)[C@@]12C | 85.5 | 2270 | 1.35 | 1.35 | 2.35 | 2.63 | 2.9 | 3.32 | 1.26 | 0.51 | 9210 | 6820 | 3920 | 3180 | 2520 | 0.45 | 1 | –
CC(=O)O[C@@H]1CC[C@@]2(C)[C@@H](C1)C[C@@H](OC(C)=O)[C@@H]1[C@@H]2C[C@H](OC(C)=O)[C@]2(C)[C@@H]([C@H](C)CCCN(C)CCCNc3ccnc4cc(Cl)ccc34)CC[C@@H]12 | 61.1 | 4480 | 11.8 | 16.9 | 6.91 | 10.5 | 22.3 | 47.3 | 4.52 | 1.61 | 1580 | 134 | 229 | 71 | – | – | – | 7690
CC(=O)O[C@H]1C[C@H]2[C@@H]([C@H](OC(C)=O)C[C@@H]3C[C@H](N(C)C)CC[C@@]32C)[C@@H]2CC[C@H]([C@H](C)CCCNCCCNc3ccnc4cc(Cl)ccc34)[C@@]12C | 92.6 | 1340 | 36.1 | 81.1 | 101 | 139 | 88.7 | 165 | 1.19 | 0.58 | 13800 | 382 | 137 | 156 | 7840 | – | – | –
CC(=O)O[C@H]1C[C@H]2[C@@H]([C@H](OC(C)=O)C[C@@H]3C[C@H](O)CC[C@@]32C)[C@@H]2CC[C@H]([C@H](C)CCCNCCCNc3ccnc4cc(Cl)ccc34)[C@@]12C | 69.9 | 5180 | 12.8 | 18.8 | 9.3 | 16.5 | 11.9 | 30.3 | 1.84 | 1.14 | 1070 | 84 | 115 | 90 | – | 0.13 | 1 | –
CC(=O)O[C@H]1C[C@H]2[C@@H]([C@H](OC(C)=O)C[C@@H]3C[C@H](N)CC[C@@]32C)[C@@H]2CC[C@H]([C@H](C)CCCN(CCCNc3ccnc4cc(Cl)ccc34)CCC[C@@H](C)[C@H]3CC[C@H]4[C@@H]5[C@H](OC(C)=O)C[C@@H]6C[C@H](N)CC[C@]6(C)[C@H]5C[C@H](OC(C)=O)[C@]34C)[C@@]12C | 92.8 | 630 | 218 | 414 | 245 | 321 | 297 | 313 | 0.97 | 1.29 | 2130 | 10 | 9 | 7 | – | – | – | –
CC(=O)N[C@@H]1CC[C@@]2(C)[C@@H](C1)C[C@@H](OC(C)=O)[C@@H]1[C@@H]2C[C@H](OC(C)=O)[C@]2(C)[C@@H]([C@H](C)CCCNCCCNc3ccnc4cc(Cl)ccc34)CC[C@@H]12 | 77.3 | 4920 | 26.4 | 35.8 | 12.8 | 36.5 | 28.1 | 39.9 | 1.09 | 0.98 | 1450 | 55 | 114 | 51 | – | – | – | –
CC(=O)O[C@H]1C[C@H]2[C@@H]([C@H](OC(C)=O)C[C@@H]3C[C@H](NS(C)(=O)=O)CC[C@@]32C)[C@@H]2CC[C@H]([C@H](C)CCCN(C)CCCNc3ccnc4cc(Cl)ccc34)[C@@]12C | 55.6 | 8210 | 30.5 | 54.7 | 31.7 | 55.9 | 20.3 | 28.6 | 0.51 | 0.98 | 2830 | 93 | 89 | 139 | – | 0.183 | 1 | –
CC(=O)O[C@H]1C[C@H]2[C@@H]([C@H](OC(C)=O)C[C@@H]3C[C@H](NC(=O)OC(C)(C)C)CC[C@@]32C)[C@@H]2CC[C@H]([C@H](C)CCCN(C)CCNc3ccnc4cc(Cl)ccc34)[C@@]12C | 30 | 6780 | 8.05 | 11.7 | 8.93 | 10.9 | 16.3 | 22.6 | 2.07 | 1.07 | 2360 | 293 | 264 | 144 | – | – | – | –
CC(=O)O[C@@H]1CC[C@@]2(C)[C@@H](C1)C[C@@H](OC(C)=O)[C@@H]1[C@@H]2C[C@H](OC(C)=O)[C@]2(C)[C@@H]([C@H](C)CCCNCCCNc3ccnc4cc(Cl)ccc34)CC[C@@H]12 | 81.4 | 2280 | 9.42 | 19 | 9.72 | 13.8 | 14.5 | 31.9 | 2.31 | 1.38 | 980 | 104 | 101 | 67 | – | – | – | 5670
CC(=O)O[C@H]1C[C@H]2[C@@H]([C@H](OC(C)=O)C[C@@H]3C[C@H](NC(=O)OC(C)(C)C)CC[C@@]32C)[C@@H]2CC[C@H]([C@H](C)CCCNCCNc3ccnc4cc(Cl)ccc34)[C@@]12C | 67.4 | 4900 | 7.34 | 12.3 | 24.1 | 29.5 | 27.6 | 51.9 | 1.76 | 0.42 | 12800 | 1740 | 531 | 464 | – | – | – | –
CC(=O)O[C@@H]1CC[C@@]2(C)[C@@H](C1)C[C@@H](OC(C)=O)[C@@H]1[C@@H]2C[C@H](OC(C)=O)[C@]2(C)[C@@H]([C@H](C)CCCN(C)CCNc3ccnc4cc(Cl)ccc34)CC[C@@H]12 | 33.3 | – | 18.6 | 38.6 | 7.47 | 19.1 | 23 | 32.9 | 1.73 | 2.03 | 1810 | 98 | 242 | 79 | – | – | – | 34500
CC(=O)O[C@H]1C[C@H]2[C@@H]([C@H](OC(C)=O)C[C@@H]3C[C@H](N)CC[C@@]32C)[C@@H]2CC[C@H]([C@H](C)CCCNCCCNc3ccnc4cc(Cl)ccc34)[C@@]12C | 84.8 | 1040 | 195 | 282 | 138 | 234 | 243 | 347 | 1.49 | 1.21 | 10400 | 54 | 75 | 43 | – | – | – | 3450
CC(=O)O[C@H]1C[C@H]2[C@@H]([C@H](OC(C)=O)C[C@@H]3C[C@H](N)CC[C@@]32C)[C@@H]2CC[C@H]([C@H](C)CCCN(C)CCCNc3ccnc4cc(Cl)ccc34)[C@@]12C | 81.4 | 1130 | 110 | 153 | 112 | 150 | 100 | 128 | 0.85 | 1.02 | 4970 | 45 | 44 | 50 | – | – | – | –
